For assay [1], the target named is RAF proto-oncogene serine/threonine-protein kinase (Homo sapiens) (UniProt P04049). In words: Inhibition of human recombinant RAF1 at 40 nM related to control ULK1.
Assay [2] addresses Glycogen synthase kinase-3 beta (Homo sapiens) (UniProt P49841). Description: Inhibition of human recombinant GSK3B at 40 nM related to control ULK1.
Assay [3] addresses T1, Tribbles homolog 2 (Homo sapiens) (UniProt Q92519).
T1 sequence (whole entry): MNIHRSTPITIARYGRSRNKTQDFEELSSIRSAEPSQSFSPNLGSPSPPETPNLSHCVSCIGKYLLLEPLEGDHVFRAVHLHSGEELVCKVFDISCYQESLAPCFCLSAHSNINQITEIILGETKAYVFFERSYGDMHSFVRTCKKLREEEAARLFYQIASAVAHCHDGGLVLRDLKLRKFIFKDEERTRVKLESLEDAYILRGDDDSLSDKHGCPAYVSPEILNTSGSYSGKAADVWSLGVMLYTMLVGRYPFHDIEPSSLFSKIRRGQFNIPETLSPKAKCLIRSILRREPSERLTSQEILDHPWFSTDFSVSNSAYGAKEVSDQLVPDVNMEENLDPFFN
In words: Inhibition of human recombinant Trb2 at 40 nM related to control ULK1.

For assay [4], the target named is T2, Phosphorylase b kinase gamma catalytic chain, liver/testis isoform (Homo sapiens) (UniProt P15735).
T2 sequence (whole entry): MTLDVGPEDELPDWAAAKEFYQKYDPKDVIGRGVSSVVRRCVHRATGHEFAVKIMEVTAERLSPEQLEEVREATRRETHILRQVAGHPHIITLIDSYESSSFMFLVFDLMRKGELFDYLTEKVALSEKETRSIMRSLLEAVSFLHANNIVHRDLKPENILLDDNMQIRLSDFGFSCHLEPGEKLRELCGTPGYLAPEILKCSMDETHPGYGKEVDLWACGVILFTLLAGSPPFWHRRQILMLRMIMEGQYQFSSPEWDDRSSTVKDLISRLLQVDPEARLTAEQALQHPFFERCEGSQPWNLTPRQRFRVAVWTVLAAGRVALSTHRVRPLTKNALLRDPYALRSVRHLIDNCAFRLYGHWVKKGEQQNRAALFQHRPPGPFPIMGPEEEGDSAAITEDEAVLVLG
In words: Inhibition of human recombinant PHKg2 at 40 nM related to control ULK1.

The target of assay [5] is Serine/threonine-protein kinase 35 (Homo sapiens) (UniProt Q8TDR2). Description: Inhibition of human recombinant CLIK1 at 40 nM related to control ULK1.
The target of assay [6] is Dual specificity protein kinase CLK3 (Homo sapiens) (UniProt P49761). Description: Inhibition of human recombinant CLK3 at 40 nM in presence of ATP by radiometric assay relative to control.
In assay [7] the target is T3, Testis-specific serine/threonine-protein kinase 2 (Homo sapiens) (UniProt Q96PF2).
T3 sequence (whole entry): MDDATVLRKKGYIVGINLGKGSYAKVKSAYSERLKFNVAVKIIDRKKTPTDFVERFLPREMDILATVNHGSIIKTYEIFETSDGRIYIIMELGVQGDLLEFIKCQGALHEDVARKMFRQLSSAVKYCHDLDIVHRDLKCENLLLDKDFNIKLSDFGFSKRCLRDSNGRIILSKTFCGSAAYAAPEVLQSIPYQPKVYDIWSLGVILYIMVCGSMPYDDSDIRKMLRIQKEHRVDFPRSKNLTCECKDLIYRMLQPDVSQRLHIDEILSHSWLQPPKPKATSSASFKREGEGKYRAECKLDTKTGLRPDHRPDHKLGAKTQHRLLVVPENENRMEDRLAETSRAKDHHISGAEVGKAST
Description: Inhibition of human recombinant TSSK2 at 500 nM in presence of ATP by radiometric assay relative to control.

The target in assay [8] is Tau-tubulin kinase 1 (Homo sapiens) (UniProt Q5TCY1). Description: Inhibition of human recombinant TTBK1 at 500 nM related to control ULK1.
The target in assay [9] is Activated CDC42 kinase 1 (Homo sapiens) (UniProt Q07912). Description: Inhibition of human recombinant ACK at 500 nM in presence of ATP by radiometric assay relative to control. The method in brief: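 Panel of 327 recombinant human kinases in radiometric activity assays, each screened in duplicate at a single inhibitor concentration; percent activity remaining relative to vehicle control, percent inhibition taken as 100 minus activity remaining.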

Assay [10] addresses NT-3 growth factor receptor (Homo sapiens) (UniProt Q16288). Description: Inhibition of human recombinant TRKC at 500 nM in presence of ATP by radiometric assay relative to control.
For assay [11], the target named is Wee1-like protein kinase 2 (Homo sapiens) (UniProt P0C1S8). Description: Inhibition of human recombinant Wee1B at 500 nM in presence of ATP by radiometric assay relative to control.
For assay [12], the target named is Tau-tubulin kinase 2 (Homo sapiens) (UniProt Q6IQ55). In words: Inhibition of human recombinant TTBK2 at 500 nM related to control ULK1.
Assay [13] concerns the target Fibroblast growth factor receptor 1 (Homo sapiens) (UniProt P11362). Description: Inhibition of human recombinant FGFR1 at 500 nM in presence of ATP by radiometric assay relative to control.
Assay [14] has as its target Serine/threonine-protein kinase NIM1 (Homo sapiens) (UniProt Q8IY84). Description: Inhibition of human recombinant NIM1 at 15 nM in presence of ATP by radiometric assay relative to control.
The target of assay [15] is Protein kinase C eta type (Homo sapiens) (UniProt P24723). Description: Inhibition of human recombinant PKCH at 15 nM in presence of ATP by radiometric assay relative to control.
In assay [16] the target is Mitogen-activated protein kinase 10 (Homo sapiens) (UniProt P53779). In words: Inhibition of human recombinant JNK3 at 15 nM related to control ULK1.
Assay [17] has as its target T4, Serine/threonine-protein kinase 17A (Homo sapiens) (UniProt Q9UEE5).
T4 sequence (whole entry): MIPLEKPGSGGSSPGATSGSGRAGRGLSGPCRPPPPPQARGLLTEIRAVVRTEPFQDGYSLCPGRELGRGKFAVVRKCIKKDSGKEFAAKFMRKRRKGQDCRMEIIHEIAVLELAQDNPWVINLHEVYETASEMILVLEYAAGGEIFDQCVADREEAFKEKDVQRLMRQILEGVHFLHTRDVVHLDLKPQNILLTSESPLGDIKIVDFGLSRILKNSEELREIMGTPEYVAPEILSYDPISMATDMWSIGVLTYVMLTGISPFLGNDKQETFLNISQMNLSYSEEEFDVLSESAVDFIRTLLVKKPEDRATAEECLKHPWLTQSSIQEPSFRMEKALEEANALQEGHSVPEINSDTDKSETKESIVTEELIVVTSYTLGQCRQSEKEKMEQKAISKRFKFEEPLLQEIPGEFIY
In words: Inhibition of human recombinant DRAK1 at 15 nM in presence of ATP by radiometric assay relative to control.

Assay [18] deals with Tau-tubulin kinase 2 (Homo sapiens) (UniProt Q6IQ55). In words: Inhibition of human recombinant TTBK2 at 15 nM related to control ULK1.
Assay [19] has as its target Serine/threonine-protein kinase MARK1 (Homo sapiens) (UniProt Q9P0L2). Description: Inhibition of human recombinant MARK1 at 15 nM in presence of ATP by radiometric assay relative to control.

Sequence of Tau-tubulin kinase 2 (Homo sapiens) (Q6IQ55 whole entry): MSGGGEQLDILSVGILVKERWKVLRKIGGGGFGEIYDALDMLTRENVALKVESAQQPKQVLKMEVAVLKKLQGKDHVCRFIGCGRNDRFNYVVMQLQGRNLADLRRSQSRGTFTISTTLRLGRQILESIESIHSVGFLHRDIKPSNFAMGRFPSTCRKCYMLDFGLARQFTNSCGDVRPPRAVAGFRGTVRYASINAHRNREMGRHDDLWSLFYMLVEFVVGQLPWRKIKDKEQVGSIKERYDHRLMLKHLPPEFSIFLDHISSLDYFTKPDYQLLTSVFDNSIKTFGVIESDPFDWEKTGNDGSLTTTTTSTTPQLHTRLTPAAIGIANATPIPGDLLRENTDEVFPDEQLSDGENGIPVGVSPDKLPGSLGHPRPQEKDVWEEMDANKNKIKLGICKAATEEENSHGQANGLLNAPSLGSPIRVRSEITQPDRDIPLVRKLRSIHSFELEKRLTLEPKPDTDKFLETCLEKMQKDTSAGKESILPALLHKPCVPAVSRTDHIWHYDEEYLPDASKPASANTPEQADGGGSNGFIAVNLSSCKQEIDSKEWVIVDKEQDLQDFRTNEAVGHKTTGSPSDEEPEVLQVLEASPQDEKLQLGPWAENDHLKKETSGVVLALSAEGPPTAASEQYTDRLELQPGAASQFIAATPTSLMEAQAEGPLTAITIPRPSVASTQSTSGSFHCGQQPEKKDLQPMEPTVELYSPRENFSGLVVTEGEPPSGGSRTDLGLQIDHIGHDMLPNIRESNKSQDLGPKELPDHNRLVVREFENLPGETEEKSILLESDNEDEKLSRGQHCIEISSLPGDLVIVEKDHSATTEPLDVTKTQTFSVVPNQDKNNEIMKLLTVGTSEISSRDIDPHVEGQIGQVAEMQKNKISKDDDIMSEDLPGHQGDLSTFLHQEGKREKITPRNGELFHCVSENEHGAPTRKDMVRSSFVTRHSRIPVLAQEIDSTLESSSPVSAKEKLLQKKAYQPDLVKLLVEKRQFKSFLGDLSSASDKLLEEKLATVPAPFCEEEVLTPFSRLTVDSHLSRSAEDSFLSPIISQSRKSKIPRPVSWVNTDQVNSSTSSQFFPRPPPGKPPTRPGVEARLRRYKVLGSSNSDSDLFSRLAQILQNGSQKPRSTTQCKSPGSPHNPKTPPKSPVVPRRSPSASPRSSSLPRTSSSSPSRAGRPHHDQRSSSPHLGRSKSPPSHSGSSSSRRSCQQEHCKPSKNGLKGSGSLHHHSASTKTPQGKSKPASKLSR
Sequence of RAF proto-oncogene serine/threonine-protein kinase (Homo sapiens) (P04049 whole entry): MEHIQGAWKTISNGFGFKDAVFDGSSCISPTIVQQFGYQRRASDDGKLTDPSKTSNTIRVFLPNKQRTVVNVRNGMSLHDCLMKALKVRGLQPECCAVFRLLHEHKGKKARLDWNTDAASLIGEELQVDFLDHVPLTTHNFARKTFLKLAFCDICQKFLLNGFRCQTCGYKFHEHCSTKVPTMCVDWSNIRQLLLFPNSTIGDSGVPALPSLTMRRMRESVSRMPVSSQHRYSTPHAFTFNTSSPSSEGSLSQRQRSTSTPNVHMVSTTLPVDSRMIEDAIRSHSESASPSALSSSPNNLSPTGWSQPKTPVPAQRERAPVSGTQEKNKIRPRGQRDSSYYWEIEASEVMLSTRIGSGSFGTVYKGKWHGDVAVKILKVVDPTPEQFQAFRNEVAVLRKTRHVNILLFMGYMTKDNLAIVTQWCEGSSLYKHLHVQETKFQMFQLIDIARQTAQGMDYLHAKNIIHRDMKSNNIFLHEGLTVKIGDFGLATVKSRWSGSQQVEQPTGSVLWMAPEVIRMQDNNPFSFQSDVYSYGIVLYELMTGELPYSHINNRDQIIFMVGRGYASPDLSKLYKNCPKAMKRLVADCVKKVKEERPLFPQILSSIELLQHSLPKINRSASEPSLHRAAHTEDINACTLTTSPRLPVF
Sequence of Serine/threonine-protein kinase 35 (Homo sapiens) (Q8TDR2 whole entry): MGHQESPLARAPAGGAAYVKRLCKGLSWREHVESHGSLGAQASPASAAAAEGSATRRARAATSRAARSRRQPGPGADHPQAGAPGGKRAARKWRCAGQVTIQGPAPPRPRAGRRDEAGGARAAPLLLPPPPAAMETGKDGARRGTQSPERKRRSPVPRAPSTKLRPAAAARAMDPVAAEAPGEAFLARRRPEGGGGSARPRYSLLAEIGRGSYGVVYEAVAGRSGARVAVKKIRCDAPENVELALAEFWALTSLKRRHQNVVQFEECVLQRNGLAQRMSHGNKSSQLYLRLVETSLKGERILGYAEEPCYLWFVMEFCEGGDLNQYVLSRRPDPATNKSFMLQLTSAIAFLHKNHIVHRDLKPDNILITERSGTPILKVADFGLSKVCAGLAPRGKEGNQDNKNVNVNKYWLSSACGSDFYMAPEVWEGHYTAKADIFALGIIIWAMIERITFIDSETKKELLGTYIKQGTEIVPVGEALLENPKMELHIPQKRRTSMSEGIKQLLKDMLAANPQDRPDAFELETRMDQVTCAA
Sequence of Glycogen synthase kinase-3 beta (Homo sapiens) (P49841 whole entry, looked up): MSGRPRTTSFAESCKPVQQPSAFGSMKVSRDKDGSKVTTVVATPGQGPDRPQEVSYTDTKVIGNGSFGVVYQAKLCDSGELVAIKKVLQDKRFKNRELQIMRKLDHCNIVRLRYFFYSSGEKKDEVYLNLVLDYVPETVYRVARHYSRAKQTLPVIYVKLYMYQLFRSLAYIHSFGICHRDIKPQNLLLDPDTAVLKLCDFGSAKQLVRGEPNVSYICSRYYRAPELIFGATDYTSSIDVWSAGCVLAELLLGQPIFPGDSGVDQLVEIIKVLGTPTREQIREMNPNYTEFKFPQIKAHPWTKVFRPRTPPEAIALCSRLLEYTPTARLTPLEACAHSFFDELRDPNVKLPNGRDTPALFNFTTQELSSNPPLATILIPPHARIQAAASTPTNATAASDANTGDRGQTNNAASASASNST
Sequence of Mitogen-activated protein kinase 10 (Homo sapiens) (P53779 whole entry): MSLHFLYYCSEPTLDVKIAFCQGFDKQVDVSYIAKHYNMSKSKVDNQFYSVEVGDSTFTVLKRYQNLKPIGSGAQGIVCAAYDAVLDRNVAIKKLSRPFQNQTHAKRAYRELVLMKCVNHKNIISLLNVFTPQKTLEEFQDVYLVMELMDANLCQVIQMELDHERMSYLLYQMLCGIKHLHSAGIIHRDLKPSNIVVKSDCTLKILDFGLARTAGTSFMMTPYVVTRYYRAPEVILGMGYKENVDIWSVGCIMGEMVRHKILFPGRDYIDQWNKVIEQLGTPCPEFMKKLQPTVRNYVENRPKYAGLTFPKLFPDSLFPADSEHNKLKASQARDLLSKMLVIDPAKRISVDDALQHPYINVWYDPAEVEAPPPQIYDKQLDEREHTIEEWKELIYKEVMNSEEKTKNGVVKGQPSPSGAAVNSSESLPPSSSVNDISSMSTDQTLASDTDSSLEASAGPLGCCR
Sequence of Activated CDC42 kinase 1 (Homo sapiens) (Q07912 whole entry, looked up): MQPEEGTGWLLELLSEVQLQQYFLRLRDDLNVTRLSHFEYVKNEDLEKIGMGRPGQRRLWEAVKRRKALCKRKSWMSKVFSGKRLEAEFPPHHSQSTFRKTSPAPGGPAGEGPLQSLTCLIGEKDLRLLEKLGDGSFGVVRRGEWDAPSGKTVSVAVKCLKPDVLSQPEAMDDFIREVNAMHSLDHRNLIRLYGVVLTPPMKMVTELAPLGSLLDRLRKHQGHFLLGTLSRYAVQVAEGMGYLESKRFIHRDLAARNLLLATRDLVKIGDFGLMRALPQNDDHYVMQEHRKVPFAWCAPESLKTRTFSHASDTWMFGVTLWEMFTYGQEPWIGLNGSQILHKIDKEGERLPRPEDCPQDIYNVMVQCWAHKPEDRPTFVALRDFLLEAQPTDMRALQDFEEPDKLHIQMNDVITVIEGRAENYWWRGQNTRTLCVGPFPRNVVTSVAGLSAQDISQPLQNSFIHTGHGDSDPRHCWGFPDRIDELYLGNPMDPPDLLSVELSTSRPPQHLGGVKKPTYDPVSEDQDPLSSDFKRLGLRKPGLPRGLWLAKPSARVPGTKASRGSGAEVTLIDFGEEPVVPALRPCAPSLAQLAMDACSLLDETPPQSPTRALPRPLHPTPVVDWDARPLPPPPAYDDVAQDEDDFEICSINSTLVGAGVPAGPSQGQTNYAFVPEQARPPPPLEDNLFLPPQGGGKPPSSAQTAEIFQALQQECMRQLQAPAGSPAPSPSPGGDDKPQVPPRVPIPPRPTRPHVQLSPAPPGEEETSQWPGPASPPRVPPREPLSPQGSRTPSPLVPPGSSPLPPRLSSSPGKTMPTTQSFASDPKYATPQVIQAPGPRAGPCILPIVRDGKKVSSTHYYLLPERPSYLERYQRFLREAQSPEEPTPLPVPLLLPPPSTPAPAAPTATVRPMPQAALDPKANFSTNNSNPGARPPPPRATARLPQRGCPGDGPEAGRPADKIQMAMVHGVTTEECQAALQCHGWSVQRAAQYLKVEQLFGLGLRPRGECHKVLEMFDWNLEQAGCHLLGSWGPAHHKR
Sequence of Wee1-like protein kinase 2 (Homo sapiens) (P0C1S8 whole entry, looked up): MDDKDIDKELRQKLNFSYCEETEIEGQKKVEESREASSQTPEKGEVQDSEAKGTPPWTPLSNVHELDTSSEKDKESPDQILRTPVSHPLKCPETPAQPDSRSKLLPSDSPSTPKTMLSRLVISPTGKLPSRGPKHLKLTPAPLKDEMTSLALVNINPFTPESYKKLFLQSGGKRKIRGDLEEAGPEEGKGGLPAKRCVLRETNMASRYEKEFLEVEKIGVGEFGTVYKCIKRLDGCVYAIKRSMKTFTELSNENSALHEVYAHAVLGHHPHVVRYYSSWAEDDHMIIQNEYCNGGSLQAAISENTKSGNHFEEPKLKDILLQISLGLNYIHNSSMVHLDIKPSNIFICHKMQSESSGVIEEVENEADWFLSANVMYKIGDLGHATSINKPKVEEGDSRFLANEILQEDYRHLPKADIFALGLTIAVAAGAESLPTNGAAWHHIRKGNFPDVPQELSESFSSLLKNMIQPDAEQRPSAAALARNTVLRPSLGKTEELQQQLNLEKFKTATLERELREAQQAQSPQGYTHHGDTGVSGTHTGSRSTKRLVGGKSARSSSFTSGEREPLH

The inhibition is the relative decrease from the control value, in per cent. With `O=C(N[C@@H](C1CC1)C(F)(F)F)c1cc(-c2cnn3cc(-c4ccc(F)cc4)cnc23)cs1`, the fold change (FC) in assay [1] stood at 0.01; in assay [2] it was 0; in assay [3], 0.47; in [4], 0; in [5], 0.01. For the same compound, the inhibition in assay [6] stood at 0%.

With `CNC(=O)c1ccccc1Oc1nc(Nc2cc(OC)c(OC)c(OC)c2)ncc1Br`, the inhibition was determined as 2% in assay [7]; 31% in assay [9]; 0% in [10]; 2% in assay [11]; 35% in [13]. Besides, the fold change (FC) in assay [8] came out at 0.01; in assay [12] it was 0.08.

As to `CC(C)[C@H](NC(=O)c1cc(-c2cnn3cc(-c4ccc(OCCN5CCCCC5)cc4)cnc23)cs1)C(F)(F)F`, the inhibition in [14] was 6%; in [15] it was 0%; in assay [17] it was 71%; in assay [19] it was 54%. The fold change (FC) came out at 0.08 in [16] and 0 in [18].

(Values after ChEMBL document CHEMBL5653631, “A Potent and Selective ULK1 Inhibitor Suppresses Autophagy and Sensitizes Cancer Cells to Nutrient Stress” (iScience, 2018).)
